The source of these data is ChEMBL document CHEMBL4196159 (ACS Med Chem Lett, 2018).

Data set [1] can be described thus: in vitro. The following applies: human, liver microsomes. In general terms: Liver microsomes are vesicles of endoplasmic reticulum, rich in cytochrome P450 enzymes.
Data set [2] can be described thus: in vitro. The following applies: rat, hepatocytes.
Data set [3] is described as follows: physchem. The following applies: phosphate buffer, pH 7.4.
A short description of data set [4]: physchem. To be noted: octanol/buffer, pH 7.4.
Data set [5] is described as follows: Oral bioavailability in rat at 1 mg/kg. The following applies: in vivo. The class given is ADME, organism-based. The procedure, abridged:
(§1)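 Rats dosed 0.5 mg/kg i.v. and 1 mg/kg orally. Pharmacokinetic parameters taken from plasma levels.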

Data set [6] is described as follows: Clearance in rat at 0.5 mg/kg, iv or 1 mg/kg, po. To be noted: in vivo. The class given is ADME, organism-based. The procedure, abridged:
as §1

Data set [7] is described as follows: Volume of distribution at steady state in rat at 0.5 mg/kg, iv or 1 mg/kg, po. The class given is ADME, organism-based. To be noted: in vivo, read-out: Vdss. The procedure, abridged: as §1
The nature of data set [8]: Terminal half life in Beagle dog at 1 mg/kg, iv administered as bolus dose. The class given is ADME, organism-based, Canis lupus familiaris. The following applies: in vivo, read-out: beta t1/2 (converted). The procedure, abridged:
(§2)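 Male Han Wistar rats and male Beagle dogs, at least n = 2. Compound given at 1 mg/kg i.v. Parameters derived from plasma concentrations.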

Data set [9] in a line: Oral bioavailability in Han Wistar rat at 2 mg/kg. The class given is ADME, organism-based. To be noted: in vivo.
The nature of data set [10]: Intrinsic clearance in human cryopreserved hepatocytes assessed per million cells at 1 uM measured after 30 mins by HPLC analysis. To be noted: read-out: CLH. The class given is ADME, cell-based, Hepatocyte. The method, boiled down: (§3)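 Intrinsic clearance (Clint) measured in fresh dog hepatocytes or cryopreserved human hepatocytes.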
The nature of data set [11]: Terminal half life in Han Wistar rat at 1 mg/kg, iv administered as bolus dose. Type of data set: ADME, organism-based. The following applies: in vivo, read-out: beta t1/2 (converted). The method, boiled down: as §2
Data set [12] can be described thus: Intrinsic clearance in dog hepatocytes assessed per million cells at 1 uM measured after 30 mins by HPLC analysis. The class given is ADME, cell-based, Canis lupus familiaris, Hepatocyte. The following applies: read-out: CLH. The method, boiled down: as §3
A short description of data set [13]: Clearance in Beagle dog at 1 mg/kg, iv administered as bolus dose or 2 mg/kg, po. The class given is ADME, organism-based, Canis lupus familiaris. The following applies: in vivo. The method, boiled down: as §2
Data set [14] can be described thus: Oral bioavailability in Beagle dog at 2 mg/kg. The following applies: in vivo. Type of data set: ADME, organism-based, Canis lupus familiaris.
Data set [15] is described as follows: Volume of distribution in Han Wistar rat at 1 mg/kg, iv administered as bolus dose or 2 mg/kg, po. The class given is ADME, organism-based. The following applies: in vivo. The procedure, abridged: as §2
Data set [16] in a line: Clearance in Han Wistar rat at 1 mg/kg, iv administered as bolus dose or 2 mg/kg, po. The class given is ADME, organism-based. To be noted: in vivo. The method, boiled down: as §2
The nature of data set [17]: Volume of distribution in Beagle dog at 1 mg/kg, iv administered as bolus dose or 2 mg/kg, po. The class given is ADME, organism-based, Canis lupus familiaris. The following applies: in vivo. The method, boiled down: as §2
In data set [18] the test system is Mus musculus. Description: Time at which plasma concentration stays above in-vitro cellular IC50 for ATM autophosphorylation at Ser1981 residue in human HT-29 cells in mouse at 10 mg/kg, po. The following applies: in vivo. The class given is ADME, organism-based. The method, boiled down:
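Mice given 10 mg/kg orally. Free plasma concentration over time compared with the in vitro cellular ATM IC50.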

Values after ≈ are worked out from the molar mass of the structure shown. Where only a bound is given, the exact number is not on record here.
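For logD in this document: Shake-flask partitioning between octanol and buffer, equilibrated for 30 min before measurement.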

As to `COCc1ccc(-c2cc3c(N[C@@H](C)c4ccn(C)n4)c(C(N)=O)cnc3cc2F)cn1`, in [1], the intrinsic clearance (microsomal CLint) (in general, the rate of metabolic loss divided by the concentration) at 0.5 h, 1 µM is 15 µL/min/mg.
For the compound `C[C@H](Nc1c(C(N)=O)nnc2ccc(-c3ccc(OCCN(C)C)nc3)cc12)c1ccn(C)n1`, the microsomal CLint at 0.5 h, 1 µM in data set [1] was determined as 25 µL/min/mg. Besides, the hepatocyte CLint at 0.5 h, 1 µM in [2] amounted to 13 µL/min/1e6 cells. Moreover, the solubility (thermodynamic) (usually the concentration in solution at equilibrium with solid) at 24 h in [3] stood at 910 µM (≈ 419 µg/mL). Further, in data set [4], the logD (commonly the decadic logarithm of the distribution of all forms, ionised or not, between an organic phase and buffer at a given pH) at 0.5 h was determined as 1.9.
On the same counts, the results for `CNC(=O)c1nnc2ccc(-c3ccc(COC)nc3)cc2c1N[C@@H](C)C1CCOCC1` are 42 µL/min/mg, 5.8 µL/min/1e6 cells, 34 µM (≈ 14.8 µg/mL) and 3.
In the same order, the values of `CNC(=O)c1nnc2ccc(-c3ccc(OCCN(C)C)nc3)cc2c1N[C@@H](C)C1CCOCC1` are 26 µL/min/mg, 4.8 µL/min/1e6 cells, 990 µM (≈ 474 µg/mL) and 2.5.
In the same order, the values of `C[C@H](Nc1c(C(N)=O)nnc2ccc(-c3ccc(OCCCN4CCCC4)nc3)cc12)c1ccn(C)n1` are 10 µL/min/mg, 4.6 µL/min/1e6 cells, 490 µM (≈ 245 µg/mL) and 1.8.
Take `COCc1ccc(-c2ccc3nnc(C(N)=O)c(N[C@@H](C)C4CCOCC4)c3c2)cn1`: the bioavailability (as a rule, dose-corrected exposure relative to a reference, in per cent) in [5] was 56%. In data set [1], this compound registered an intrinsic clearance (microsomal CLint) at 0.5 h, 1 µM of 33 µL/min/mg. Besides, the hepatocyte CLint at 0.5 h, 1 µM in data set [2] stood at 5.6 µL/min/1e6 cells. In data set [3], this compound showed a solubility (thermodynamic) at 24 h greater than 1000 µM. The clearance in data set [6] was 21 mL/min/kg. In [4], this compound came in with a log distribution coefficient (logD) at 0.5 h of 2.7. Further, the Vd in [7] amounted to 0.7 L/kg.
In the case of `Cc1cn(C)nc1[C@H](C)Nc1c(C(N)=O)nnc2ccc(-c3ccc(OCCCN4CCCC4)nc3)cc12`, the microsomal CLint at 0.5 h, 1 µM in data set [1] is 40 µL/min/mg. The same compound yielded a hepatocyte CLint at 0.5 h, 1 µM in data set [2] of 8.1 µL/min/1e6 cells. In data set [3], this compound had a solubility (thermodynamic) at 24 h of 510 µM (≈ 262 µg/mL). This compound also returned a logD at 0.5 h in [4] of 2.1.
In the same order, the values of `COCc1ccc(-c2ccc3nnc(C(N)=O)c(N[C@@H](C)c4ccn(C)n4)c3c2)cn1` are 14 µL/min/mg, 4.9 µL/min/1e6 cells, 76 µM (≈ 31.7 µg/mL) and 3.
In the same order, the values of `Cc1cn(C)nc1[C@H](C)Nc1c(C(N)=O)nnc2ccc(-c3ccc(OCCCN(C)C)nc3)cc12` are 27 µL/min/mg, 12 µL/min/1e6 cells, 290 µM (≈ 142 µg/mL) and 2.1.
In the same order, the values of `C[C@H](Nc1c(C(N)=O)nnc2ccc(-c3ccc(OCCCN4CCCC4)nc3)cc12)C1CCOCC1` are 23 µL/min/mg, 1.9 µL/min/1e6 cells, 620 µM (≈ 313 µg/mL) and 1.9.
`CNC(=O)c1nnc2ccc(-c3ccc(OCCCN(C)C)nc3)cc2c1N[C@@H](C)c1nn(C)cc1C`: the microsomal CLint at 0.5 h, 1 µM in data set [1] amounted to 33 µL/min/mg. Also, the hepatocyte CLint at 0.5 h, 1 µM in data set [2] was 6.7 µL/min/1e6 cells. In data set [3], the solubility (thermodynamic) at 24 h stood at 620 µM (≈ 312 µg/mL). In addition, the logD at 0.5 h in data set [4] came to 2.3.
In the same order, the values of `COCc1ccc(-c2ccc3nnc(C(N)=O)c(N[C@@H](C)c4nn(C)cc4C)c3c2)cn1` are 31 µL/min/mg, 18 µL/min/1e6 cells, 8 µM (≈ 3.45 µg/mL) and 2.8.
On the same counts, the results for `C[C@H](Nc1c(C(N)=O)nnc2ccc(-c3ccc(NCCN(C)C)nc3)cc12)C1CCOCC1` are 18 µL/min/mg, 4.2 µL/min/1e6 cells, greater than 1000 µM and 2.
As to `C[C@H](Nc1c(C(N)=O)nnc2ccc(-c3ccc(OCCCN(C)C)nc3)cc12)C1CCOCC1`, the results for the half-life in data set [8] and in data set [11] were 6.2 h and 4.1 h, respectively. Moreover, the bioavailability was 26% in data set [9] and 43% in data set [14]. Moreover, the values for the hepatocyte CLint at 1 µM in [10] and in data set [12] were 2.8 µL/min/1e6 cells and 5.1 µL/min/1e6 cells, respectively. The intrinsic metabolic clearance (microsomal CLint) at 0.5 h, 1 µM in data set [1] was 28 µL/min/mg. In addition, the values for the clearance in data set [13] and in data set [16] were 49 mL/min/kg and 25 mL/min/kg, respectively. In data set [2], this compound showed a hepatocyte CLint at 0.5 h, 1 µM of 3.4 µL/min/1e6 cells. Moreover, in data set [3], the solubility (thermodynamic) at 24 h is 870 µM (≈ 416 µg/mL). This compound came in with a pH-dependent lipophilicity (logD) at 0.5 h in data set [4] of 1.9. Besides, the Vd in data set [15] is 5.5 L/kg; in data set [17] it was 20 L/kg.
Regarding `C[C@H](Nc1c(C(N)=O)nnc2ccc(-c3ccc(OCCCN(C)C)nc3)cc12)c1ccn(C)n1`, in [1], the intrinsic metabolic clearance (microsomal CLint) at 0.5 h, 1 µM was 10 µL/min/mg. Also, the hepatocyte CLint at 0.5 h, 1 µM in data set [2] is 7 µL/min/1e6 cells. Also, in data set [3], the thermodynamic solubility at 24 h was 65 µM (≈ 30.8 µg/mL). Also, in [4], the log distribution coefficient (logD) at 0.5 h came to 1.7.
Regarding `COCc1ccc(-c2ccc3ncc(C(N)=O)c(N[C@@H](C)C4CCOCC4)c3c2)cn1`, in [1], the intrinsic metabolic clearance (microsomal CLint) at 0.5 h, 1 µM is 26 µL/min/mg. For the same compound, the hepatocyte CLint at 0.5 h, 1 µM in [2] was less than 5.3 µL/min/1e6 cells.
For the compound `CNC(=O)c1nnc2ccc(-c3ccc(OCCCN(C)C)nc3)cc2c1N[C@@H](C)C1CCOCC1`, the half-life is 4.7 h in data set [8] and 5.6 h in data set [11]. For the same compound, the bioavailability worked out at 41% in [9] and 35% in [14]. Further, the results for the hepatocyte CLint at 1 µM in data set [10] and in data set [12] were 4.1 µL/min/1e6 cells and 8.8 µL/min/1e6 cells, respectively. The intrinsic clearance (microsomal CLint) at 0.5 h, 1 µM in data set [1] was 22 µL/min/mg. Further, the clearance in [13] is 48 mL/min/kg; in [16], 7.8 mL/min/kg. The Time in data set [18] was greater than 12 h. The compound also returned a hepatocyte CLint at 0.5 h, 1 µM in [2] of 5.7 µL/min/1e6 cells. In data set [3], this compound came in with a thermodynamic solubility at 24 h of 880 µM (≈ 434 µg/mL). Moreover, the pH-dependent lipophilicity (logD) at 0.5 h in data set [4] stood at 2.3. Moreover, the Vd in data set [15] was 2.8 L/kg; in data set [17] it was 14 L/kg.
